Source: ChEMBL document CHEMBL1135826, “Antimicrobial peptides: synthesis and antibacterial activity of linear and cyclic drosocin and apidaecin 1b analogues” (2002)
In brackets after ≈: the same amount, converted by molar mass. Where a SMILES comes first, the peptide text is derived from it. The star is where a group is joined. X2 = CC(=O)N[C@@H]1[C@@H](O)[C@H](O)[C@@H](CO)O[C@@H]1*

Experiments:
Klebsiella pneumoniae [1] = assay: Minimum inhibitory concentration (lowest peptide concentration) required to prevent visible bacterial growth after 18 hr of incubation at 37 C in Mueller-Hinton broth against Klebsiella pneumoniae 79; format: functional
In short: (§1)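 Broth microdilution susceptibility test per NCCLS guidelines, in Mueller–Hinton broth with about 1.5–2.0 × 10^5 CFU/mL inoculum. Plates were incubated 18 h at 37 °C. MIC was taken as the lowest peptide concentration with no visible growth. Strains were ATCC strains or clinical isolates; E. coli O18:K1:H7 Bort is an encapsulated isolate from neonatal spinal fluid, and the S. aureus isolate is MRSA.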

Salmonella enteritidis [2] = assay: Minimum inhibitory concentration (lowest peptide concentration) required to prevent visible bacterial growth after 18 h of incubation at 37 C in Mueller-Hinton broth against […]; format: functional, Salmonella enterica subsp. enterica serovar Enteritidis; details: Salmonella enterica; in short: as §1
[3] = test system: Staphylococcus epidermidis; assay: Minimum inhibitory concentration (lowest peptide concentration) required to prevent visible bacterial growth after 18 hr of incubation at 37 C in Mueller-Hinton broth against Staphylococcus epidermidis 4; format: functional; in short: as §1
Escherichia coli [4] = assay: Minimum inhibitory concentration (lowest peptide concentration) required to prevent visible bacterial growth after 18 hr of incubation at 37 C in Mueller-Hinton broth against Escherichia coli D22; format: functional; in short: as §1
Salmonella typhimurium = assay: Minimum inhibitory concentration (lowest peptide concentration) required to prevent visible bacterial growth after 18 hr of incubation at 37 C in Mueller-Hinton broth against Salmonella Typhimurium ATCC 14028; format: functional, Salmonella enterica subsp. enterica serovar Typhimurium; details: Salmonella enterica; in short: as §1
Staphylococcus aureus = assay: Minimum inhibitory concentration (lowest peptide concentration) required to prevent visible bacterial growth after 18 hr of incubation at 37 C in Mueller-Hinton broth against Staphylococcus aureus G; format: functional; in short: as §1
Escherichia coli [5] = assay: Minimum inhibitory concentration (lowest peptide concentration) required to prevent visible bacterial growth after 18 hr of incubation at 37 C in Mueller-Hinton broth against Escherichia coli D21; format: functional; in short: as §1
Pseudomonas aeruginosa = assay: Minimum inhibitory concentration (lowest peptide concentration) required to prevent visible bacterial growth after 18 hr of incubation at 37 C in Mueller-Hinton broth against Pseudomonas aeruginosa ATCC 27853; format: functional; details: ATCC 27853, 18 h; in short: as §1
Klebsiella pneumoniae [6] = assay: Minimum inhibitory concentration (lowest peptide concentration) required to prevent visible bacterial growth after 18 hr of incubation at 37 C in Mueller-Hinton broth against Klebsiella pneumoniae 22; format: functional; in short: as §1
Escherichia coli [7] = assay: Minimum inhibitory concentration (lowest peptide concentration) required to prevent visible bacterial growth after 18 hr of incubation at 37 C in Mueller-Hinton broth against Escherichia coli ATCC 25922; format: functional; details: ATCC 25922, 18 h; in short: as §1
Escherichia coli [8] = assay: Minimum inhibitory concentration (lowest peptide concentration) required to prevent visible bacterial growth after 18 hr of incubation at 37 C in Mueller-Hinton broth against Escherichia coli ML-35; format: functional; in short: as §1
Escherichia coli [9] = assay: Minimum inhibitory concentration (lowest peptide concentration) required to prevent visible bacterial growth after 18 hr of incubation at 37 C in Mueller-Hinton broth against Escherichia coli O18:K1:H7; format: functional; in short: as §1
Acinetobacter baumannii = assay: Minimum inhibitory concentration (lowest peptide concentration) required to prevent visible bacterial growth after 18 hr of incubation at 37 C in Mueller-Hinton broth against Acinetobacter baumannii 118A; format: functional; in short: as §1
Salmonella enteritidis [10] = assay: Minimum inhibitory concentration (lowest peptide concentration) required to prevent visible bacterial growth after 18 hr of incubation at 37 C in Mueller-Hinton broth against Salmonella enteritidis D5; details: Salmonella enterica

| MIC (Klebsiella pneumoniae [1]) [µM] | MIC (Salmonella enteritidis [2]) [µM] | MIC [3] [µM] | MIC (Escherichia coli [4]) [µM] | MIC (Salmonella typhimurium) [µM] | MIC (Staphylococcus aureus) [µM] | MIC (Escherichia coli [5]) [µM] | MIC (Pseudomonas aeruginosa) [µM] | MIC (Klebsiella pneumoniae [6]) [µM] | MIC (Escherichia coli [7]) [µM] | MIC (Escherichia coli [8]) [µM] | MIC (Escherichia coli [9]) [µM] | MIC (Acinetobacter baumannii) [µM] | MIC (Salmonella enteritidis [10]) [µM] | Structure (SMILES) |
| --- | --- | --- | --- | --- | --- | --- | --- | --- | --- | --- | --- | --- | --- | --- |
| > 128 | > 64 | > 64 | 32 (≈ 77.2 µg/mL) | 64 (≈ 154 µg/mL) | > 64 | > 64 | > 128 | > 128 | 32 (≈ 77.2 µg/mL) | 32 (≈ 77.2 µg/mL) | 64 (≈ 154 µg/mL) | > 128 | 64 (≈ 154 µg/mL) | CC[C@H](C)[C@H](NC(=O)[C@H](Cc1ccc(O)cc1)NC(=O)[C@@H](NC(=O)[C@@H]1CCCN1C(=O)[C@H](CCCN=C(N)N)NC(=O)[C@H](CC(N)=O)NC(=O)[C@H](CC(N)=O)NC(=O)CN)C(C)C)C(=O)N1CCC[C@H]1C(=O)N[C@@H](CCC(N)=O)C(=O)N1CCC[C@H]1C(=O)N[C@@H](CCCN=C(N)N)C(=O)N1CCC[C@H]1C(=O)N[C@H](C(=O)N1CCC[C@H]1C(=O)N[C@@H](Cc1c[nH]cn1)C(=O)N1CCC[C@H]1C(=O)N[C@@H](CCCN=C(N)N)C(=O)N[C@@H](CC(C)C)C(=O)O)[C@@H](C)O[C@H]1O[C@H](CO)[C@@H](O)[C@H](O)[C@H]1NC(C)=O (H-GNNRPVYIPQPRPT(X2)PHPRL-OH) |
| > 64 | > 64 | > 64 | > 64 | > 64 | > 64 | > 64 | > 64 | > 64 | > 64 | > 64 | > 64 | > 64 | > 64 | CC[C@H](C)[C@H](NC(=O)[C@@H]1CCCN1C(=O)[C@H](CCCN=C(N)N)NC(=O)[C@@H]1CCCN1C(=O)[C@H](Cc1c[nH]cn1)NC(=O)[C@@H]1CSSC[C@H](NC(=O)[C@H](Cc2ccc(O)cc2)NC(=O)[C@@H]2CCCN2C(=O)[C@H](CCCN=C(N)N)NC(=O)[C@@H]2CCCN2C(=O)[C@H](CCCCN)NC(=O)CN)C(=O)N2CCC[C@H]2C(=O)N[C@@H](CCCN=C(N)N)C(=O)N2CCC[C@H]2C(=O)N[C@@H]([C@@H](C)O)C(=O)N1)C(=O)N[C@@H](CCCN=C(N)N)C(=O)N[C@H](C(=O)O)C(C)C (HELM PEPTIDE1{G.K.P.R.P.Y.C.P.R.P.T.C.H.P.R.P.I.R.V}$PEPTIDE1,PEPTIDE1,7:R3-12:R3$$$V2.0) |
| > 128 | > 128 | > 64 | 64 (≈ 140 µg/mL) | > 128 | > 64 | > 64 | > 128 | > 128 | > 128 | > 128 | > 128 | > 64 | > 128 | CC[C@H](C)[C@@H]1NC(=O)[C@@H]2CCCN2C(=O)[C@H](CCCN=C(N)N)NC(=O)[C@@H]2CCCN2C(=O)[C@H](Cc2c[nH]cn2)NC(=O)[C@H](CO)NC(=O)[C@H]([C@@H](C)O)NC(=O)[C@@H]2CCCN2C(=O)[C@H](CCCN=C(N)N)NC(=O)[C@@H]2CCCN2C(=O)[C@H](CO)NC(=O)[C@H](Cc2ccc(O)cc2)NC(=O)[C@@H]2CCCN2C(=O)[C@H](CCCN=C(N)N)NC(=O)[C@@H]2CCCN2C(=O)[C@H](CCCCN)NC(=O)CNC(=O)[C@H](C(C)C)NC(=O)[C@H](CCCN=C(N)N)NC1=O (HELM PEPTIDE1{G.K.P.R.P.Y.S.P.R.P.T.S.H.P.R.P.I.R.V}$PEPTIDE1,PEPTIDE1,1:R1-19:R2$$$V2.0) |
